M4 PAM – human M4 muscarinic receptor positive allosteric modulators, primary screen, CHO-K1 cells, Fluo-8 calcium fluorescence; CHO-K1 hM4/Gqi5, ACh EC20; 0% = ACh EC20, 100% = maximal ACh; Muscarinic acetylcholine receptor M4 (Homo sapiens), P08173; 360,000 compounds, 0.4% hits; activation, % at 3 µM;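 active = activation above its plate's cutoff, the mean activation of sample wells plus 3 SD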
CHRM4 antagonist – human M4 muscarinic receptor antagonists, primary screen, CHO cells, Fluo-8 calcium fluorescence | CHO-hM4 cells, ACh EC80 | inhibition, % at 3 µM | 360,000 compounds, 0.73% hits | AID 624125, 2012;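 active = inhibition above its plate's cutoff, the mean inhibition of sample wells plus 3 SD, cut at about 27% in these data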;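 also: 0% = acetylcholine EC80 with DMSO and 100% = DMSO without agonist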
M4 ag – human M4 muscarinic receptor agonists, primary screen, CHO-K1 cells, Fluo-8 calcium fluorescence; 360,000 compounds, 0.14% hits; CHO-K1 hM4/Gqi5; vehicle 0%, full acetylcholine response 100%; activation, % at 3 µM;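 active = activation above the run mean over all test wells plus 3 SD, cut at about 32% in these data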;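 also: peak over basal fluorescence ratio per well then scaled between controls; 0% = DMSO wells and 100% = acetylcholine at EC100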
CHRM5 agonist – human M5 muscarinic receptor agonists, primary screen, CHO-K1 cells, Fluo-8 calcium fluorescence. Muscarinic acetylcholine receptor M5 (Homo sapiens), P08912. CHO-K1 hM5 cells; 0% DMSO wells, 100% maximal acetylcholine response. activation, % at 3 µM. 360,000 compounds, 0.19% hits;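 active = activation above the run's mean over test compounds plus 3 SD, cut at about 23% in these data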;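 also: signal is peak over basal fluorescence ratio across the kinetic read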
Target sequence (P08912 whole entry, looked up): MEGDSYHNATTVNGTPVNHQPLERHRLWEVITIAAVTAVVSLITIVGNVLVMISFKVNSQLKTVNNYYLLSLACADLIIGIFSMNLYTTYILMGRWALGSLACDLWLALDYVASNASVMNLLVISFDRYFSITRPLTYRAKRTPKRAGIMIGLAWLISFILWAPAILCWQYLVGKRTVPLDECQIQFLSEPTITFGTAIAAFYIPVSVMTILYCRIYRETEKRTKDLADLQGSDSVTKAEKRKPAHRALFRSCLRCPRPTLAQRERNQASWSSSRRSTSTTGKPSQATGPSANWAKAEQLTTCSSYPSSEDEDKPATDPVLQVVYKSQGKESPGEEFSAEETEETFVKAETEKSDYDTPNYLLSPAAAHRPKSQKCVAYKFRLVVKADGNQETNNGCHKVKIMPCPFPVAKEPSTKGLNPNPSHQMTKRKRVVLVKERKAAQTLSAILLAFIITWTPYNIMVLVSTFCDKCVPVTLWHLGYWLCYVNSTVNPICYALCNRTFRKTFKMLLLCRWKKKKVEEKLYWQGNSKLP
M5 antag – human M5 muscarinic receptor antagonists, primary screen, CHO cells, Fluo-8 calcium fluorescence; CHO-hM5 cells, ACh EC80; inhibition, % at 3 µM; 360,000 compounds, 0.59% hits; AID 624040, 2012;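 active = inhibition above a per-plate cutoff, the mean of that plate's test compounds plus 3 SD, cut at about 27% in these data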;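 also: 0% = acetylcholine EC80 with DMSO and 100% = DMSO without agonist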
CHRM5 PAM – human M5 muscarinic receptor positive allosteric modulators, primary screen, CHO-K1 cells, Fluo-8 calcium fluorescence; Muscarinic acetylcholine receptor M5 (Homo sapiens), P08912; 360,000 compounds, 0.3% hits; AID 624038, 2012; activation, % at 3 µM; CHO-K1 hM5, ACh EC20 PAM; 0% = ACh EC20, 100% = ACh EC100;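 active = activation above the run cutoff, the mean activation of all test compounds plus 3 SD, cut at about 18% in these data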
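Assay system: CHO-K1 hM5 cells / Incubation: Fluo-8 loading 80 min at 37 °C plus 30 min room temperature / Technique: Fluo-8 calcium dye fluorescence, kinetic read / Repeats: single replicate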
The depositor's hits bear a star; ! = not active in a repeat. Hits are enriched below; roughly 1.8% of the tested compounds scored in any of these assays.

SMILES	M4 PAM	CHRM4 antagonist	M4 ag	CHRM5 agonist	M5 antag	CHRM5 PAM
C[C@@]12C(=O)Nc3ccc(F)cc3C(=O)N1[C@H]1c3ccccc3OC[C@@H]1[C@@H]2c1ccccc1	-15.2	89.1*	0.2	-9.6	56.8*	-39.2
CC1OC(CCc2cccc(Cl)c2)Cc2[nH][nH]c(=O)c21 (stereo not given)	-0.8	4.3	1.8	3.2	5.8	1.1
O=C(c1ccncc1)N1N=C(c2ccc(Br)cc2)CC1c1ccccc1O (stereo not given)	-13.3	5.6	10.7	-3.4	32.5*	-8.9
COc1ccc(CC(=O)NNS(=O)(=O)c2ccc(F)cc2)cc1	-7.2	-2.5	4.6	1.4	12.0	-4.7
Cc1ccc(-n2c(-c3ccc(Cl)cc3)n[nH]c2=S)c(C)c1	22.6*	20.9	6.0	4.3	30.4*	-1.6
c1ccc(Cn2nnc3c(N4CCCC4)ncnc32)cc1	21.5*	-5.7	3.5	4.5	5.0	6.1
COc1ccc(NC(=O)c2cccc(OC(F)F)c2)cc1Cl	-3.7	0.5	7.7	1.1	-9.5	-7.1
CCc1cccc2c1Sc1ccccc1CC2N1CCNCC1 (stereo not given)	-39.8	23.7	8.0	-17.9	4.0	-15.2
Cc1nc2cc(NC(=O)N3CCN(c4ccccn4)CC3)ccc2o1	-4.2	4.9	0.9	0.9	-1.6	-2.7
CCOC(=O)C1CCCN(C(=S)Nc2cccc(Cl)c2)C1 (stereo not given)	-4.3	6.6	6.0	32.8*	-1.9	-12.0
CC(C)(C)c1ccc(-c2cn(-c3ccc(Br)cc3)c3[n+]2CCCS3)cc1	-19.2	50.3*	2.9	-11.1	58.3*	-20.4
COc1ccc(C(=O)N2CCCC(Nc3ccc(C)c(C)c3)C2)cc1 (stereo not given)	0.6	1.4	1.3	-0.8	0.1	0.1
CCOc1ccc(OCCC(=O)OCC(=O)Nc2ccc(C)c(S(=O)(=O)N3CCCCC3)c2)cc1	-5.8	7.3	23.7	4.8	27.0*	-23.1
O=C(NCc1ccccc1)C(c1ccc(-c2ccccc2)cc1)N1CCN(CCN2CCOCC2)CC1 (stereo not given)	-6.1	-9.8	8.2	-5.9	7.0	-9.8
FC(F)(F)c1cccc(NC(=S)NC(c2ccccc2)c2ccccc2)c1	-18.3	12.4	13.7	2.0	27.3*	-18.6
CC(=O)Nc1cccc(NC(=O)C2CCCN2C(=O)Nc2cccc(C)c2)c1 (stereo not given)	3.1	9.8	2.6	0.6	2.1	2.5
O=C1Nc2ccc(Br)cc2/C1=C/C1CC=CCC1 (stereo not given)	13.9	-13.9	0.3	3.4	2.4	25.7*
COCCCNC(=O)C1c2ccccc2Oc2ccccc21	-4.6	2.3	0.3	-4.8	5.2	-4.0
COCCNC(=O)C1(C)CCCN(C(=O)Cc2ccc3ccccc3c2)C1 (stereo not given)	17.3*	-15.5	2.2	0.7	-9.7	2.5
NS(=O)(=O)c1ccc(NS(=O)(=O)c2ccc(NC(=O)c3ccc(-c4ccccc4)cc3)cc2)cc1	-0.5	-1.7	1.6	27.2*	0.6	-3.6
Cc1sc(NC(=O)c2ccco2)nc1-c1ccc2c(c1)CC(C)N2C(=O)C1CC1 (stereo not given)	-15.5	32.2*	17.5	4.7	17.5	-16.3
O=C(Nc1nccs1)c1sc2cc(Cl)ccc2c1Cl	24.8*	-12.4	1.3	1.4	-2.6	22.9*
CCOc1cc(C(=O)NCC(C)CN(C)C)cc(OCC)c1OCC (stereo not given)	0.9	6.9	0.0	-1.4	5.8	-1.9
Cc1cccc(N2C(S)=C(C#N)C(=O)NC23CCCCC3)c1	10.1	-13.0	1.1	0.1	-7.4	3.3
Cc1ccccc1N=C1Nc2ccccc2N[C@]12C[C@H]1CCC(=O)N3CC[C@@H](C2)[C@@H]13	3.8	1.5	1.0	3.2	1.2	-2.4
SMILES	M4 PAM	CHRM4 antagonist	M4 ag	CHRM5 agonist	M5 antag	CHRM5 PAM
Oc1c(Br)cccc1/C=N/c1ncn[nH]1	0.7	-6.2	0.1	-1.3	9.1	-6.2
CCOc1ccc(S(=O)(=O)Nc2nc3ccccc3nc2-n2ccc(=NC(=O)c3ccccc3C)cc2)cc1	-19.5	8.8	13.8	30.1*	39.9*	-17.5
CNCCCC12CCC(c3ccccc31)c1ccccc12	-18.2	28.5*!	8.8	1.8	32.5*!	-17.9
N#CCCn1cc(/C=N/O)c(-c2ccccc2)n1	19.2	2.0	0.7	2.0	-8.0	9.5
COc1ccc(CNC(=O)C2CCN(S(=O)(=O)c3ccc4c(c3)C(C)(C)C(=O)N4C)CC2)cc1	-20.6	100.9*	-2.8	0.5	0.5	-4.9
NC(=O)CC(NC(=O)Cc1ccc(Cl)cc1)c1ccc(NCCN2CCOCC2)c([N+](=O)[O-])c1 (stereo not given)	5.4	-6.3	0.3	-3.1	11.3	-0.9
Cn1c(NCCc2ccncc2)nc2cc(-c3ccccc3)sc2c1=O	4.0	-4.5	7.0	-1.6	2.6	-0.6
O=S(=O)(CCc1nc2ccccc2[nH]1)c1ccc(Cl)cc1	22.9*	-10.1	2.1	0.7	-13.7	1.1
COc1ccc2c(c1OC)C(=O)N1C2SC[C@H]1C(=O)NC1CCCCC1 (stereo not given in full)	2.4	-19.1	0.0	38.2*	5.0	-18.2
CCN1CCc2c(sc(NC(=O)Nc3ccc(Cl)c(Cl)c3)c2C(N)=O)C1	-43.7	51.2*	123.8*	76.7*	58.0*	-19.2
COc1ccccc1-c1cc(C(F)(F)F)nc(S(=O)(=O)CCCC(=O)O)n1	7.4	4.2	-0.2	-2.8	6.4	3.1
CCNC(=S)N/N=C/c1ccc(OCC(=O)Nc2ccc(OC)cc2)c(OC)c1	-24.9	31.5*	20.9	2.5	21.4	-17.7
COc1cccc(NC(=O)COC(=O)C2CC(=O)N(c3ccc(C)cc3)C2)c1 (stereo not given)	0.1	7.0	-0.6	1.2	7.9	-12.1
Cc1ccc(CONC(=O)c2cccc([N+](=O)[O-])c2)cc1	0.5	1.9	0.2	0.8	-0.2	4.5
COCCC(=O)N1CCC(Oc2ccc(C(=O)NCCC3=CCCCC3)cc2)CC1	0.3	1.5	0.3	-0.2	-9.4	10.8
CC(C)(C)Cc1nnc(NC(=O)CCc2ccccc2)s1	-0.4	6.3	-1.2	1.7	12.1	-3.3
COc1cccc(CN2CC(C(=O)NCCOc3ccccc3)CCC2=O)c1 (stereo not given)	-3.0	2.7	2.3	-5.3	28.9*	-13.0
COc1ccc(N2CCN(C(=O)c3ccc(Cl)c(S(=O)(=O)N4CCOCC4)c3)CC2)cc1	1.2	-16.2	4.5	4.5	0.8	1.6
CCCCCCCCCCCCN1[C@@H](CC(=O)OC)c2cc(F)cc(F)c2S1(=O)=O	26.1*	-3.6	1.1	0.6	1.0	6.4

Bioassay records (PubChem)
